We go through 14 molecules from ChEMBL document CHEMBL1133159, “Conformationally constrained analogues of diacylglycerol (DAG). 17. Contrast between sn-1 and sn-2 DAG lactones in binding to protein kinase C” (J Med Chem, 2000).

As usually defined, the Ki is the equilibrium dissociation constant of an inhibitor or competing ligand from its target. A low value points to tighter binding. Usually logP stands for the decadic logarithm of the partition coefficient of the neutral form, usually between octanol and water. Read a low logP as a more hydrophilic compound.

Data set [1] has as its target T1, Protein kinase C alpha type (Homo sapiens, UniProt P17252). Briefly: Affinity for protein kinase C alpha. Put shortly:
(§1)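 Competitive displacement of bound [20-3H]phorbol 12,13-dibutyrate (PDBU) from recombinant single-isozyme PK-Cα in the presence of phosphatidylserine. ID50 was obtained by fitting the inhibition data points to a theoretical noncooperative competition curve.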

The target of data set [2] is T1, Protein kinase C alpha type. The data set is described as follows: Affinity for protein kinase-C alpha (PK-C alpha). The method in brief: as §1
Data set [3] in a line: Partition coefficient (logP). The format is physicochemical. The settings on record: octanol/water.

Take `CCCCCCCCCC(=O)OCC1(CO)C/C(=C/CC(C)C)C(=O)O1` (stereo not given): the affinity in data set [1], expressed as Ki, was 2.3 nM.

Regarding `CCCCCCCC/C=C1/CC([C@H](CO)OC(=O)CCCCCCCC)OC1=O` (stereo not given in full), the Ki in data set [1] and in data set [2] was 1760 nM each time. For `CC(C)C(C/C=C1\CC([C@H](CO)OC(=O)CC(C(C)C)C(C)C)OC1=O)C(C)C` (stereo not given in full), in data set [3], the logP was 5.86. For the same molecule, in data set [2], the Ki was 679 nM.

Molecule `CCCCCCCC/C=C1\CC([C@H](CO)OC(=O)CCCCCCCC)OC1=O` (stereo not given in full) came in with a lipophilicity (logP) in data set [3] of 6.3. Besides, the Ki in data set [1] and in data set [2] was 1200 nM in each case.

On to `CCCCCCCC/C=C1/CC([C@H](CO)OC(=O)CC(C(C)C)C(C)C)OC1=O` (stereo not given in full), for which, in data set [2], affinity was put at a Ki of 565 nM.

`CCCCCCC/C=C/CCCCCCC/C=C1/CC(CO)(COC(C)=O)OC1=O` (stereo not given): the Ki in data set [1] was found to be 24 nM. In turn, `CC(C)C(C/C=C1/CC([C@H](CO)OC(=O)CC(C(C)C)C(C)C)OC1=O)C(C)C` (stereo not given in full) had a Ki in data set [2] of 327 nM. Regarding `CCCCCCCC/C=C1/CC([C@H](CO)OC(=O)CC(C)C)OC1=O` (stereo not given in full), in data set [1], the Ki came to 565 nM. That is a sub-micromolar value. Same read-out and setting: in the case of `CCCCCCCCC/C=C1/CC(CO)(COC(=O)CC(C)C)OC1=O` (stereo not given) it was 13 nM. With `CCCCCCCCC(=O)O[C@@H](CO)C1C/C(=C\CC(C(C)C)C(C)C)C(=O)O1` (stereo not given in full), the logP in data set [3] was found to be 6.08. The affinity in data set [2], expressed as Ki, was 1090 nM. As to `CCCCCCCC/C=C1\CC([C@H](CO)OC(=O)CC(C)C)OC1=O` (stereo not given in full), the Ki in data set [1] amounted to 579 nM.

For the molecule `CCCCCCCCCCCCCC(=O)O[C@@H](CO)C1CCC(=O)O1` (stereo not given in full), the Ki in data set [1] and in data set [2] was 1000 nM each time. In the case of `CCCCCCCC/C=C/CCCCCCCC(=O)OCC1(CO)CCC(=O)O1` (stereo not given), the Ki in data set [1] was 96 nM. `CCCCCCCCC(=O)O[C@@H](CO)C1C/C(=C/CC(C(C)C)C(C)C)C(=O)O1` (stereo not given in full): the Ki in data set [2] turned out to be 499 nM.
